# In ChEMBL document CHEMBL2086325, “Suppression of autoimmune arthritis by Celastrus-derived Celastrol through modulation of pro-inflammatory chemokines” (Bioorg Med Chem, 2012):
# Calls of active or inactive are those of the source. No cut-off for these calls is given here.
# Experiments:
# Rattus norvegicus [1] = organism: Rattus norvegicus; experiment: Increase in CCR1 expression in sonicated Mtb-stimulated spleen adherent cells isolated from Lewis rat adjuvant-induced arthritis model pre-incubated with compound before stimulation with sonicated Mtb for 24 hrs by qPCR; format: functional, tissue-based
# In short: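 Spleen adherent cells (1.5–2.0 × 10^6 cells/well) came from an untreated arthritic Lewis rat. They were restimulated 24 h with sonicated Mtb (10 μg/ml) with or without compound at 0.1 and 0.3 μM. CCR1 mRNA was measured by qPCR, normalized to HPRT and expressed as relative message.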
# Rattus norvegicus [2] = experiment: Antiarthritic effect in Lewis rat adjuvant-induced arthritis model serum assessed as reduction in GRO/KC production at 200 ug, ip starting from arthritis onset and continued uninterrupted until study end by cytokine multiplex assay; format: functional, organism-based
# In short: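 Arthritic Lewis rats (Mtb 1.5 mg s.c. in mineral oil) were given 200 μg/rat i.p. daily from onset until the day before harvest; controls received DMSO/PBS vehicle. On d 18, blood was taken by cardiac puncture after euthanasia and serum stored at −80 °C. Serum pooled from 4 rats was assayed in triplicate by multiplex.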
# Rattus norvegicus [3] = organism: Rattus norvegicus; experiment: Antiarthritic effect in sonicated Mtb-stimulated spleen adherent cells isolated from Lewis rat adjuvant-induced arthritis model assessed as reduction in GRO/KC production pre-incubated with compound for 30 mins before stimulation with sonicated-Mtb for 48 hrs by multiplex assay; format: functional, tissue-based
# Rattus norvegicus [4] = organism: Rattus norvegicus; experiment: Antiarthritic effect in sonicated Mtb-stimulated spleen adherent cells isolated from Lewis rat adjuvant-induced arthritis model assessed as reduction in TNFalpha production pre-incubated with compound for 30 mins before stimulation with sonicated-Mtb for 48 hrs by multiplex assay; format: functional, tissue-based
# Rattus norvegicus [5] = organism: Rattus norvegicus; experiment: Antiarthritic effect in sonicated Mtb-stimulated spleen adherent cells isolated from Lewis rat adjuvant-induced arthritis model assessed as reduction in RANTES production pre-incubated with compound for 30 mins before stimulation with sonicated-Mtb for 48 hrs by multiplex assay; format: functional, tissue-based
# Rattus norvegicus [6] = experiment: Antiarthritic effect in Lewis rat adjuvant-induced arthritis model spleen adherent cells restimulated with sonicated Mtb post isolation assessed as reduction in MIP-1alpha production at 200 ug, ip starting from arthritis onset and continued uninterrupted until study end by cytokine multiplex assay; format: functional, organism-based
# In short: (§1)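 Mtb-immunized male Lewis rats were dosed 200 μg/rat i.p. daily from arthritis onset (vehicle: 1.2% DMSO/PBS). Spleen adherent cells were prepared on d 18, plated at 1.5 × 10^6/well in 2% FBS medium and restimulated with sonicated Mtb (10 μg/ml) for 24 h. Supernatant chemokines and cytokines were measured by Luminex multiplex. Mean ± SD of triplicates from 4–5 rats.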
# Rattus norvegicus [7] = experiment: Antiarthritic effect in Lewis rat adjuvant-induced arthritis model spleen adherent cells restimulated with sonicated Mtb post isolation assessed as reduction in RANTES production at 200 ug, ip starting from arthritis onset and continued uninterrupted until study end by cytokine multiplex assay; format: functional, organism-based; in short: as §1
structure (smiles),measurement,setting,value
CC1=C(O)C(=O)C=C2C1=CC=C1[C@@]2(C)CC[C@@]2(C)[C@@H]3C[C@](C)(C(=O)O)CC[C@]3(C)CC[C@]12C [CELASTROL],Activity,Rattus norvegicus [1],Dose-dependent effect
same,Activity,Rattus norvegicus [2],Active
same,Activity,Rattus norvegicus [3],Dose-dependent effect
same,Activity,Rattus norvegicus [4],Dose-dependent effect
same,Activity,Rattus norvegicus [5],Dose-dependent effect
same,Activity,Rattus norvegicus [6],inactive
same,Activity,Rattus norvegicus [7],Active
